Experimental data taken from ChEMBL document CHEMBL1144404, “Aminoimidazolylmethyluracil analogues as potent inhibitors of thymidine phosphorylase and their bioreductive nitroimidazolyl prodrugs” (J Med Chem, 2005).

B1: Thymidine phosphorylase (Escherichia coli K-12), P07650 (protein)
chain: MFLAQEIIRKKRDGHALSDEEIRFFINGIRDNTISEGQIAALAMTIFFHDMTMPERVSLTMAMRDSGTVLDWKSLHLNGPIVDKHSTGGVGDVTSLMLGPMVAACGGYIPMISGRGLGHTGGTLDKLESIPGFDIFPDDNRFREIIKDVGVAIIGQTSSLAPADKRFYATRDITATVDSIPLITASILAKKLAEGLDALVMDVKVGSGAFMPTYELSEALAEAIVGVANGAGVRTTALLTDMNQVLASSAGNAVEVREAVQFLTGEYRNPRLFDVTMALCVEMLISGKLAKDDAEARAKLQAVLDNGKAAEVFGRMVAAQKGPTDFVENYAKYLPTAMLTKAVYADTEGFVSEMDTRALGMAVVAMGGGRRQASDTIDYSVGFTDMARLGDQVDGQRPLAVIHAKDENNWQEAAKAVKAAIKLADKAPESTPTVYRRISE
B2: Thymidine phosphorylase (Homo sapiens), P19971 (protein)
chain: MAALMTPGTGAPPAPGDFSGEGSQGLPDPSPEPKQLPELIRMKRDGGRLSEADIRGFVAAVVNGSAQGAQIGAMLMAIRLRGMDLEETSVLTQALAQSGQQLEWPEAWRQQLVDKHSTGGVGDKVSLVLAPALAACGCKVPMISGRGLGHTGGTLDKLESIPGFNVIQSPEQMQVLLDQAGCCIVGQSEQLVPADGILYAARDVTATVDSLPLITASILSKKLVEGLSALVVDVKFGGAAVFPNQEQARELAKTLVGVGASLGLRVAAALTAMDKPLGRCVGHALEVEEALLCMDGAGPPDLRDLVTTLGGALLWLSGHAGTQAQGAARVAAALDDGSALGRFERMLAAQGVDPGLARALCSGSPAERRQLLPRAREQEELLAPADGTVELVRALPLALVLHELGAGRSRAGEPLRLGVGAELLVDVGQRLRRGTPWLRVHRDGPALSGPQSRALQEALVLSDRAPFAAPSPFAELVLPPQQ

Legend:
[1] = substrate: O=c1[nH]c(=O)n([C@H]2C[C@H](O)[C@@H](CO)O2)cc1[N+](=O)[O-]; experiment: Michaelis-Menten constant against Escherichia coli thymidine phosphorylase
How it was run: (§1)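 Continuous UV assay at 355 nm and 25 °C in 0.2 mL of 0.1 M potassium phosphate pH 7.4, using recombinant E. coli TP (ca. 0.00883 units per assay) added to start the reaction. Substrate is thymidine or 5-nitro-2'-deoxyuridine; phosphorolysis to 5-nitrouracil followed (εM 13300 M-1 cm-1 for substrate).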

[2] = substrate: Cc1cn([C@H]2C[C@H](O)[C@@H](CO)O2)c(=O)[nH]c1=O; experiment: (§2) Vmax against Escherichia coli thymidine phosphorylase; how it was run: as §1
[3] = substrate: O=c1[nH]c(=O)n([C@H]2C[C@H](O)[C@@H](CO)O2)cc1[N+](=O)[O-]; experiment: as §2; how it was run: as §1
[4] = substrate: O=c1[nH]c(=O)n([C@H]2C[C@H](O)[C@@H](CO)O2)cc1[N+](=O)[O-]; experiment: Michaelis-Menten constant against human thymidine phosphorylase
How it was run: (§3)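 Recombinant human TP expressed in V79 Chinese hamster cells, 0.065 absorbance unit per assay. Continuous spectrophotometric assay at 355 nm, 25 °C, 0.1 M phosphate buffer pH 7.4, 0.2 mL total volume, with 5-nitro-2'-deoxyuridine as substrate; kinetic constants from initial rates.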

[5] = substrate: O=c1[nH]c(=O)n([C@H]2C[C@H](O)[C@@H](CO)O2)cc1[N+](=O)[O-]; experiment: Vmax against human thymidine phosphorylase; how it was run: as §3

Protein	Km [1] [µM]	Vmax [2] [mM/min]	Vmax [3] [mM/min]	Km [4] [µM]	Vmax [5] [mM/min]
B1	230	1.15	0.013	–	–
B2	–	–	–	160	0.0086
